Assay results published in ChEMBL document CHEMBL1287651, “Synthesis and in vitro antibacterial activity of fluoroquinolone derivatives containing 3-(N'-alkoxycarbamimidoyl)-4-(alkoxyimino) pyrrolidines” (2010).
In brackets after ≈: the same amount, converted by molar mass.

What was measured:
Type in all cases: functional
Staphylococcus aureus [1] = experiment: Antibacterial activity against methicillin-sensitive Staphylococcus aureus 08-2 after 18 to 24 hrs by twofold serial dilution method
Outline: (§1)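 Standard twofold serial agar dilution method on agar media for MIC determination. Screened against representative Gram-positive and Gram-negative strains. Levofloxacin and GMFX served as control drugs.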

Escherichia coli [2] = experiment: Antibacterial activity against Escherichia coli 08-22 after 18 to 24 hrs by twofold serial dilution method
Outline: (§2)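 MIC determined by the standard twofold serial dilution method on agar media, screening against Gram-positive and Gram-negative strains. Levofloxacin and gemifloxacin were run alongside as reference drugs.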

Enterococcus faecalis [3] = experiment: Antibacterial activity against Enterococcus faecalis 08-12 after 18 to 24 hrs by twofold serial dilution method; outline: as §2
[4] = tested on: Staphylococcus epidermidis; experiment: Antibacterial activity against methicillin-sensitive Staphylococcus epidermidis 09-6 after 18 to 24 hrs by twofold serial dilution method; outline: as §1
Escherichia coli [5] = experiment: Antibacterial activity against Escherichia coli 08-21 after 18 to 24 hrs by twofold serial dilution method; outline: as §2
Pseudomonas aeruginosa [6] = experiment: Antibacterial activity against Pseudomonas aeruginosa 09-35 after 18 to 24 hrs by twofold serial dilution method; outline: as §2
Pseudomonas aeruginosa [7] = experiment: Antibacterial activity against Pseudomonas aeruginosa 09-34 after 18 to 24 hrs by twofold serial dilution method; outline: as §2
Enterococcus faecalis [8] = experiment: Antibacterial activity against Enterococcus faecalis 08-10 after 18 to 24 hrs by twofold serial dilution method; outline: as §2
Enterococcus faecium [9] = experiment: Antibacterial activity against Enterococcus faecium 08-2 after 18 to 24 hrs by twofold serial dilution method; outline: as §2
Pseudomonas aeruginosa [10] = experiment: Antibacterial activity against Pseudomonas aeruginosa 09-33 after 18 to 24 hrs by twofold serial dilution method; outline: as §2
[11] = tested on: Staphylococcus epidermidis; experiment: Antibacterial activity against methicillin-resistant Staphylococcus epidermidis 09-2 after 18 to 24 hrs by twofold serial dilution method; outline: as §1
Pseudomonas aeruginosa [12] = experiment: Antibacterial activity against Pseudomonas aeruginosa 09-32 after 18 to 24 hrs by twofold serial dilution method; outline: as §2
Escherichia coli [13] = experiment: Antibacterial activity against Escherichia coli ATCC 25922 after 18 to 24 hrs by twofold serial dilution method; outline: as §2
Staphylococcus aureus [14] = experiment: Antibacterial activity against Staphylococcus aureus ATCC […] after 18 to 24 hrs by twofold serial dilution method; outline: as §2
Streptococcus pneumoniae [15] = experiment: Antibacterial activity against Streptococcus pneumoniae 08-4 after 18 to 24 hrs by twofold serial dilution method; outline: as §2
Klebsiella pneumoniae [16] = experiment: Antibacterial activity against Klebsiella pneumoniae 09-23 after 18 to 24 hrs by twofold serial dilution method; outline: as §2
[17] = tested on: Staphylococcus epidermidis; experiment: Antibacterial activity against methicillin-sensitive Staphylococcus epidermidis 09-3 after 18 to 24 hrs by twofold serial dilution method; outline: as §1
Klebsiella pneumoniae [18] = experiment: Antibacterial activity against Klebsiella pneumoniae 09-21 after 18 to 24 hrs by twofold serial dilution method; outline: as §2
Pseudomonas aeruginosa [19] = experiment: Antibacterial activity against Pseudomonas aeruginosa ATCC 27853 after 18 to 24 hrs by twofold serial dilution method; outline: as §2
[20] = tested on: Staphylococcus epidermidis; experiment: Antibacterial activity against methicillin-resistant Staphylococcus epidermidis 09-4 after 18 to 24 hrs by twofold serial dilution method; outline: as §1
Enterococcus faecium [21] = experiment: Antibacterial activity against Enterococcus faecium 08-7 after 18 to 24 hrs by twofold serial dilution method; outline: as §2
[22] = tested on: Staphylococcus epidermidis; experiment: Antibacterial activity against methicillin-resistant Staphylococcus epidermidis 09-3 after 18 to 24 hrs by twofold serial dilution method; outline: as §1
Staphylococcus aureus [23] = experiment: Antibacterial activity against methicillin-resistant Staphylococcus aureus 08-1 after 18 to 24 hrs by twofold serial dilution method; outline: as §1
Streptococcus pneumoniae [24] = experiment: Antibacterial activity against Streptococcus pneumoniae 08-2 after 18 to 24 hrs by twofold serial dilution method; outline: as §2
Klebsiella pneumoniae [25] = experiment: Antibacterial activity against Klebsiella pneumoniae 09-22 after 18 to 24 hrs by twofold serial dilution method; outline: as §2

Compound	MIC (Staphylococcus aureus [1])	MIC (Escherichia coli [2])	MIC (Enterococcus faecalis [3])	MIC [4]	MIC (Escherichia coli [5])	MIC (Pseudomonas aeruginosa [6])	MIC (Pseudomonas aeruginosa [7])	MIC (Enterococcus faecalis [8])	MIC (Enterococcus faecium [9])	MIC (Pseudomonas aeruginosa [10])	MIC [11]	MIC (Pseudomonas aeruginosa [12])	MIC (Escherichia coli [13])	MIC (Staphylococcus aureus [14])	MIC (Streptococcus pneumoniae [15])	MIC (Klebsiella pneumoniae [16])	MIC [17]	MIC (Klebsiella pneumoniae [18])	MIC (Pseudomonas aeruginosa [19])	MIC [20]	also measured
CCO/N=C(/N)C1CN(c2c(F)cc3c(=O)c(C(=O)O)cn(C4CC4)c3c2OC)C/C1=N\OC (stereo not given)	0.25 µg/mL (≈ 0.526 µM)	> 128 µg/mL	128 µg/mL (≈ 269 µM)	0.25 µg/mL (≈ 0.526 µM)	> 128 µg/mL	> 128 µg/mL	> 128 µg/mL	> 128 µg/mL	> 128 µg/mL	> 128 µg/mL	0.5 µg/mL (≈ 1.05 µM)	> 128 µg/mL	128 µg/mL (≈ 269 µM)	0.25 µg/mL (≈ 0.526 µM)	2 µg/mL (≈ 4.21 µM)	> 128 µg/mL	0.25 µg/mL (≈ 0.526 µM)	> 128 µg/mL	128 µg/mL (≈ 269 µM)	0.125 µg/mL (≈ 0.263 µM)	MIC (Enterococcus faecium [21]): > 128 µg/mL; MIC [22]: 0.125 µg/mL (≈ 0.263 µM); MIC (Staphylococcus aureus [23]): 0.25 µg/mL (≈ 0.526 µM); MIC (Streptococcus pneumoniae [24]): 32 µg/mL (≈ 67.3 µM); MIC (Klebsiella pneumoniae [25]): 8 µg/mL (≈ 16.8 µM)
CCO/N=C1\CN(c2c(F)cc3c(=O)c(C(=O)O)cn(C4CC4)c3c2OC)CC1/C(N)=N\OCC (stereo not given)	64 µg/mL (≈ 131 µM)	64 µg/mL (≈ 131 µM)	64 µg/mL (≈ 131 µM)	0.5 µg/mL (≈ 1.02 µM)	64 µg/mL (≈ 131 µM)	64 µg/mL (≈ 131 µM)	64 µg/mL (≈ 131 µM)	64 µg/mL (≈ 131 µM)	64 µg/mL (≈ 131 µM)	64 µg/mL (≈ 131 µM)	0.5 µg/mL (≈ 1.02 µM)	64 µg/mL (≈ 131 µM)	16 µg/mL (≈ 32.7 µM)	0.5 µg/mL (≈ 1.02 µM)	1 µg/mL (≈ 2.04 µM)	64 µg/mL (≈ 131 µM)	0.5 µg/mL (≈ 1.02 µM)	64 µg/mL (≈ 131 µM)	16 µg/mL (≈ 32.7 µM)	1 µg/mL (≈ 2.04 µM)	MIC (Enterococcus faecium [21]): 64 µg/mL (≈ 131 µM); MIC [22]: 1 µg/mL (≈ 2.04 µM); MIC (Staphylococcus aureus [23]): 64 µg/mL (≈ 131 µM); MIC (Streptococcus pneumoniae [24]): 64 µg/mL (≈ 131 µM); MIC (Klebsiella pneumoniae [25]): 32 µg/mL (≈ 65.4 µM)
CO/N=C1\CN(c2c(F)cc3c(=O)c(C(=O)O)cn(C4CC4)c3c2OC(F)F)CC1/C(N)=N\O (stereo not given)	0.25 µg/mL (≈ 0.517 µM)	> 128 µg/mL	> 128 µg/mL	0.25 µg/mL (≈ 0.517 µM)	> 128 µg/mL	> 128 µg/mL	> 128 µg/mL	> 128 µg/mL	> 128 µg/mL	> 128 µg/mL	4 µg/mL (≈ 8.27 µM)	> 128 µg/mL	128 µg/mL (≈ 265 µM)	0.125 µg/mL (≈ 0.259 µM)	4 µg/mL (≈ 8.27 µM)	> 128 µg/mL	0.25 µg/mL (≈ 0.517 µM)	> 128 µg/mL	128 µg/mL (≈ 265 µM)	0.5 µg/mL (≈ 1.03 µM)	MIC (Enterococcus faecium [21]): > 128 µg/mL; MIC [22]: 0.25 µg/mL (≈ 0.517 µM); MIC (Staphylococcus aureus [23]): 0.125 µg/mL (≈ 0.259 µM); MIC (Streptococcus pneumoniae [24]): 4 µg/mL (≈ 8.27 µM); MIC (Klebsiella pneumoniae [25]): 64 µg/mL (≈ 132 µM)
CCO/N=C1\CN(c2c(F)cc3c(=O)c(C(=O)O)cn(C4CC4)c3c2OC(F)F)CC1/C(N)=N\O (stereo not given)	1 µg/mL (≈ 2.01 µM)	> 128 µg/mL	> 128 µg/mL	0.25 µg/mL (≈ 0.503 µM)	> 128 µg/mL	128 µg/mL (≈ 257 µM)	> 128 µg/mL	> 128 µg/mL	> 128 µg/mL	> 128 µg/mL	1 µg/mL (≈ 2.01 µM)	128 µg/mL (≈ 257 µM)	128 µg/mL (≈ 257 µM)	0.5 µg/mL (≈ 1.01 µM)	8 µg/mL (≈ 16.1 µM)	> 128 µg/mL	1 µg/mL (≈ 2.01 µM)	> 128 µg/mL	128 µg/mL (≈ 257 µM)	1 µg/mL (≈ 2.01 µM)	MIC (Enterococcus faecium [21]): > 128 µg/mL; MIC [22]: 1 µg/mL (≈ 2.01 µM); MIC (Staphylococcus aureus [23]): 0.25 µg/mL (≈ 0.503 µM); MIC (Streptococcus pneumoniae [24]): 8 µg/mL (≈ 16.1 µM); MIC (Klebsiella pneumoniae [25]): 8 µg/mL (≈ 16.1 µM)
